Reference: ChEMBL document CHEMBL3124836, “Pyrano-isoflavans from Glycyrrhiza uralensis with antibacterial activity against Streptococcus mutans and Porphyromonas gingivalis” (2014)
Values after ≈ are worked out from the molar mass of the structure shown.

Columns and labels:
Assay type in all cases: functional
[1] = system: Streptococcus mutans; test: Bactericidal activity against Streptococcus mutans ATCC 35668 after 3 days; details: ATCC 35668, 72 h
Procedure, shortened: (§1)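 From microbroth wells without visible growth after 24 h, aliquots were spread on THB agar and incubated 3 days at 37 °C. MBC was the lowest concentration giving no colony formation. Three independent experiments.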

[2] = system: Streptococcus mutans; test: Antibacterial activity against Streptococcus mutans ATCC 35668 after 24 hrs by microbroth dilution assay; details: ATCC 35668, 24 h
Procedure, shortened: (§2)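 EtOH stocks tested as a 2-fold series (200–0.78 μg/mL) mixed with an equal volume of overnight culture diluted to OD660 0.2. Medium was THB plus hemin 10 μg/mL and vitamin K 10 μg/mL. P. gingivalis was run anaerobically (N2/H2/CO2 80/10/10) and S. mutans aerobically. After 24 h at 37 °C growth was read visually; MIC was the lowest concentration without growth. Three independent experiments.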

[3] = system: Porphyromonas gingivalis; test: Bactericidal activity against Porphyromonas gingivalis ATCC 33277 after 3 days; details: ATCC 33277, 72 h; procedure, shortened: as §1
[4] = system: Porphyromonas gingivalis; test: Antibacterial activity against Porphyromonas gingivalis ATCC 33277 after 24 hrs by microbroth dilution assay; details: ATCC 33277, 24 h; procedure, shortened: as §2

SMILES | MBC [1] | MIC [2] | MBC [3] | MIC [4]
COc1c2c(cc3oc(=O)c4c5ccc(O)cc5oc4c13)OC(C)(C)CC2 [ISOGLYCYROL] | > 200 µg/mL | > 200 µg/mL | 200 µg/mL (≈ 546 µM) | 200 µg/mL (≈ 546 µM)
COc1c(CC=C(C)C)c(O)cc2c1C[C@H](c1ccc3c(c1O)C=CC(C)(C)O3)CO2 | 12.5 µg/mL (≈ 29.6 µM) | 12.5 µg/mL (≈ 29.6 µM) | 12.5 µg/mL (≈ 29.6 µM) | 12.5 µg/mL (≈ 29.6 µM)
COc1c2c(cc3c1C[C@H](c1ccc(O)c(CC=C(C)C)c1O)CO3)OC(C)(C)C=C2 | > 200 µg/mL | 25 µg/mL (≈ 59.2 µM) | 6.25 µg/mL (≈ 14.8 µM) | 6.25 µg/mL (≈ 14.8 µM)
COc1cc2occ(-c3ccc(O)cc3)c(=O)c2c(O)c1CC=C(C)C [GANCAONIN G] | > 200 µg/mL | > 200 µg/mL | 200 µg/mL (≈ 568 µM) | 200 µg/mL (≈ 568 µM)
COc1c(CC=C(C)C)c(O)cc2c1C[C@H](c1ccc(O)c3c1OC(C)(C)C=C3)CO2 | 6.25 µg/mL (≈ 14.8 µM) | 6.25 µg/mL (≈ 14.8 µM) | 6.25 µg/mL (≈ 14.8 µM) | 6.25 µg/mL (≈ 14.8 µM)
CN(C)[C@@H]1C(O)=C(C(N)=O)C(=O)[C@@]2(O)C(O)=C3C(=O)c4c(O)cccc4[C@@](C)(O)[C@H]3C[C@@H]12 [TETRACYCLINE] | – | – | 12.5 µg/mL (≈ 28.1 µM) | 1.56 µg/mL (≈ 3.51 µM)
COc1c(CC=C(C)C)c(O)cc2c1[C@@H]1Oc3c(ccc(O)c3CC=C(C)C)[C@@H]1CO2 | > 200 µg/mL | 200 µg/mL (≈ 473 µM) | 50 µg/mL (≈ 118 µM) | 50 µg/mL (≈ 118 µM)
COc1c(CC=C(C)C)c(O)cc2c1C[C@H](c1ccc(O)c(CC=C(C)C)c1O)CO2 [LICORICIDIN] | 25 µg/mL (≈ 58.9 µM) | 12.5 µg/mL (≈ 29.4 µM) | 3.12 µg/mL (≈ 7.36 µM) | 3.12 µg/mL (≈ 7.36 µM)
COc1c(CC=C(C)C)c(O)cc2c1C[C@H](C1=CC(=O)C(O)=C(CC=C(C)C)C1=O)CO2 | > 200 µg/mL | > 200 µg/mL | 25 µg/mL (≈ 57 µM) | 25 µg/mL (≈ 57 µM)
CC1(C)S[C@@H]2[C@H](NC(=O)Cc3ccccc3)C(=O)N2[C@H]1C(=O)O [PENICILLIN G] | 1.56 µg/mL (≈ 4.67 µM) | 0.05 µg/mL (≈ 0.15 µM) | – | –
